Pf gamet viab: late stage P. falciparum gametocyte viability inhibitors, primary screen, ATP luminescence, HTS; P. falciparum stage V gametocytes, 24 h; inhibition, % at 10.9 µM; 0.065% of 150,000 active; AID 743093, 2013;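 active = inhibition above the mean plus 3 SD of compounds within the control limits, set per campaign, cut at about 38% in these data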;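 also: 0% = DMSO wells and 100% = medium only without gametocytes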
APP 5'UTR act: activators of APP 5'UTR luciferase reporter, primary screen, SH-SY5Y cells | SH-SY5Y APP 5'UTR luciferase reporter, luminescence; zero percent = DMSO vehicle wells | 1% of 190,000 active | activation, % at 2 µM;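 active = activation above a set limit, based on mean plus 3 SD of controls, cut at about 140% in these data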
STAT1 act: STAT1 signaling activators, primary screen, cell-based, HTS, luciferase reporter | NIH 3T3 STAT1-luciferase reporter, IFN-gamma, luminescence; 100% = IFN-gamma alone, no compound | activation (% of control), % at 5.5 µM | 2.6% of 200,000 active | AID 932, 2007;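 active = activation above the screen-wide mean activation plus 3 SD, cut at about 130% in these data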;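 also: raw ratio to IFN-gamma control signal so 100% means no change and 0% no light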
STAT1 inh: STAT1 signaling inhibitors, primary screen, cell-based, HTS, luciferase reporter | NIH 3T3 STAT1-luciferase reporter, IFN-gamma, luminescence | inhibition, % at 5.5 µM | 0.35% of 200,000 active | AID 920, 2007;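 active = inhibition above a set limit, the mean inhibition across all tested compounds plus 3 SD, cut at about 34% in these data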;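 also: 0% = IFN-gamma with DMSO and 100% = IFN-gamma with 300 µM nifuroxazide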
STAT3 act: IL-6 driven STAT3 reporter potentiators, primary screen, U3A cells, luciferase, luminescence, MLSCN library; activation (% of control), % at 5.6 µM; IL-6 STAT3-luciferase reporter; 100% = signal with IL-6 EC80 alone; 0.91% of 190,000 active;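 active = activation above the screen-wide mean of compound activation plus 3 SD, cut at about 130% in these data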;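 also: 0% = background luminescence of wells with medium and substrate only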
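Test system: STAT3-luciferase reporter U3A cells; Detection: reporter luminescence signal; Times: 1 h compound pre-exposure, 6 h IL-6 stimulation, 37 °C; Benchmarks: IL-6-only high control; Also added: IL-6 stimulus at 33 ng/mL final.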
NF-kB neuron act: activators of NF-kB expression in neurons, primary screen, cell-based, HTS; human neuronal cells, NF-kB reporter expression; stronger effect = higher value; AID 1239, 2008; fold change at 12.5 µM; 1.6% of 190,000 active; in the data active = fold change above about 3.3
* hit, by the source's call; . = no result shown. Most compounds without a hit are left out; they make up all but 3.9% or so of the library.

SMILES	Pf gamet viab	APP 5'UTR act	STAT1 act	STAT1 inh	STAT3 act	NF-kB neuron act
Cc1ccc(C(=O)Nc2ccc3cn[nH]c3c2)cc1S(=O)(=O)N1CCOCC1	12	2	130*	-32	142*	.
Cc1nc(NC2=NCN(Cc3cccnc3)CN2)nc2ccccc12	11	.	.	.	.	.
Cc1ccc(OCC(COCc2ccccc2)NC(C)C)cc1 (stereo not given)	-3	.	.	.	.	.
CC(C)CC1c2[nH]c3ccccc3c2CCN1C(=O)c1cnccn1 (stereo not given)	-20	90	146*	-52	171*	3
COC(=O)C1C(=O)C2=C(CC1C)Nc1ccccc1NC2c1ccc(C)s1 (stereo not given)	-1	19	99	-1	94	1
Nc1c(-c2ccccc2)cnn1-c1cccc(C(F)(F)F)c1	.	95	143*	-48	100	2.8
CCOC(=O)c1cnn2c(C)cc(-c3ccc(F)cc3)nc12	1	82	146*	-50	102	3
CC(C)CCc1noc(CN(CC2CCC2)CC2CCCO2)n1 (stereo not given)	25	.	.	.	.	.
COC(=O)c1ccc(/C=C/c2c(-c3ccsc3)oc3ccc(N4CCOCC4)cc23)cc1	-1	.	.	.	.	.
O=c1oc2cc(Cl)ccc2n1CSc1nc2ccccc2s1	-23	0	119	-21	123	8.6*
COc1ccccc1Nc1nc(-c2cccc([N+](=O)[O-])c2)cs1	-21	.	.	.	.	.
O=C(c1ccccc1O)N1N=C(c2ccccc2)CC1(O)C(F)(F)F (stereo not given)	-13	14	101	-3	107	1.1
CN(C)c1cccc(C(=O)Nc2cccc(F)c2)c1	.	67	132*	-34	100	3
CCN(CC)c1ccc(/C=N/N2CCOCC2)c(O)c1	14	55	142*	-48	101	2.8
O=C(CC1CCCC1)Nc1ccc2c(c1)CCC2	-3	87	127	-30	109	2.3
COc1ccc(NS(=O)(=O)c2cc([N+](=O)[O-])ccc2N/N=C\c2c(C)[nH]c3ccccc23)cc1	-9	.	103	-3	122	1
Cc1ccc(C)[n+](CC(=O)N2CCCCC2)c1	.	-5	100	-1	95	1
O=C(Nc1cccc(O)c1)c1noc2c1CCCCC2	7	114	91	9	31	3.1
O=C(Nc1cnccn1)Nc1ccc(Cl)cc1Cl	8	33	117	-20	85	1.3
C=CCNC(=S)N/N=C(\C)c1ccccn1	-10	-93	136*	-39	111	0.17
C=CCC[C@@H](Cc1ccc(F)cc1)C(=O)OC[C@@H](NC(=O)[C@@H](CC=C)CC(=O)N[C@H](CO)Cc1ccccc1)C(C)(C)C	-11	.	.	.	.	.
Cc1ccc2nc(N3C(=O)C(O)=C(C(=O)c4ccco4)C3c3cccs3)sc2c1 (stereo not given)	.	170*	123	-26	118	2.3
COc1ccc(C(=O)N/N=C/C(Br)=C/c2ccccc2)cc1	-1	-24	90	11	97	0.99
Clc1ccc(-c2cc(COc3ccccc3)on2)cc1	4	42	132*	-35	93	1.9
NC(=O)Nc1ccc2c(c1)OCCO2	.	.	106	-6	104	1.8
SMILES	Pf gamet viab	APP 5'UTR act	STAT1 act	STAT1 inh	STAT3 act	NF-kB neuron act
CCN(CCn1cccn1)C(=O)CCc1nnc(CCCc2ccccc2)o1	.	67	147*	-53	118	4.1*
Cc1ccc(-c2cc(C(=O)NCCN3CCOCC3)no2)cc1	.	22	100	0	98	1.1
CCN(CC)C(=O)Oc1ccc2ccccc2c1Br	8	18	135*	-40	112	2.4
COC(=O)c1ccc(C2NC(=O)c3c(sc(C)c3C)N2)cc1 (stereo not given)	-5	.	.	.	.	.
Cn1nc(-c2ccccc2)c(C(=O)Nc2ccc(Cl)cc2)c1Cl	.	-24	109	-10	97	2.4
O=C1c2ccccc2-c2nnc(-c3ccccc3)cc21	.	24	71	32	59	3.3*
O=[N+]([O-])c1ccc2nc(-c3ccc(Cl)cc3)n(OCc3ccccc3)c2c1	-18	.	129*	-32	96	4.5*
O=C1/C(=C\c2ccco2)CCC/C1=C\c1ccco1	1	101	123	-26	104	5.9*
COc1cc(/C=C(\C#N)C(=O)N2CCOCC2)ccc1OCc1ccccc1	6	37	110	-12	84	1.1
O=C(COc1ccccc1[N+](=O)[O-])N/N=C/c1cccc(OC(=O)c2ccc3c(c2)OCO3)c1	-9	48	141*	-45	92	2.5
O=C(O)c1cc(/C=N\O)ccc1OCc1ccccc1	.	-1	103	-3	102	1.4
Cc1ccc(/C=C/C(=O)c2c(C)nc3ccccn23)cc1	16	196*	147*	-51	98	3.6*
c1coc(CNc2nc(-c3cccs3)cs2)c1	2	40	127	-31	96	2.5
Nc1ccc(-c2cnc(-c3ccc(N)cc3)nc2)cc1	37	126	137*	-40	59	4.8*
OCC1(Cc2ccccc2)CCN(Cc2cnc(-c3ccc(Cl)cc3)nc2)CC1	42*	27	111	-14	77	1.8
Nc1nc(CSC(=S)N2CCCCC2)nc(Nc2ccccc2)n1	0	53	136*	-36	123	1.9
Cc1ccc(-n2nc(C)cc2Nc2ncc(Cl)cc2Cl)cc1	25	-29	96	4	135*	1
Cc1ccc(/C(N)=N/OC(=O)c2ccco2)cc1	-24	162*	94	6	77	5.2*
Cc1cccnc1NCc1ccc(O)c2ncccc12	11	-6	96	5	99	8.6*
CC1CCN(C(=O)CCc2nnc(-c3ccccc3)o2)CC1	8	42	135*	-40	111	2.5
Cc1ccc(-c2csc(-c3c[nH]c4ccccc34)n2)c(C)c1	.	31	123	-24	99	2.5
CC(C)c1ccc2[nH]c3nc(SCC(=O)N4CCOCC4)nnc3c2c1	.	15	131*	-37	102	1
COc1ccc(-n2nc([N+](=O)[O-])c(=NCc3cccnc3)n2O)cc1	-25	48	149*	-55	103	2.7
CC(C)COc1ccc(C(=O)Nc2ccccc2[N+](=O)[O-])cc1	12	83	133*	-37	96	2.8
COc1cccc(-c2cc(C(=O)Nc3ccccc3SC)no2)c1	9	50	129*	-32	98	1.3
SMILES	Pf gamet viab	APP 5'UTR act	STAT1 act	STAT1 inh	STAT3 act	NF-kB neuron act
Cc1c(C(=O)N2CCN(c3ccc(F)cc3)CC2)sc2nc(-c3ccccc3)cn12	-4	18	101	-1	94	1.1
Nc1nnc(-c2ccc(Cl)c(Cl)c2)s1	-1	1	119	-21	87	1.5
CCOC(=O)c1sc(NC(=O)Nc2cccc(Cl)c2)cc1C	-4	105	117	-19	106	1.1
Cc1[nH]c2ccc(C(=O)N3CCCCC3)cc2c1C	-46	140*	145*	-51	109	4.2*
Cc1cccc(OCCn2c(=O)sc3ccccc32)c1	-6	87	136*	-38	100	3
Cn1cc(/C=N/n2cnc3sc4c(c3c2=O)CCCC4)c2ccccc21	3	11	85	16	106	0.91
CCc1ccccc1-n1ncc(C(=O)Nc2ccccc2OC)c1C	-2	.	.	.	.	.

Screening results deposited in PubChem by several laboratories.
